Screening data as filed in PubChem.
Compounds with a hit are over-represented: about 2.9% of the library has one in this group of screens.
RanGTP-Imp inh: inhibitors of RanGTP-importin-beta interaction, primary screen, biochemical, FRET, CFP-Ran, YFP-importin-beta, homogeneous. inhibition, % (concentration not given with the values). hit rate 1.1% among 300,000. cell-free CFP-Ran/YFP-importin-beta FRET ratio. AID 2216;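 active = more than half of the replicate wells show a fall in the fluorescence ratio signal beyond about 16%, limit read from the data, passing the limit was not always enough; inconclusive = exactly half of the replicate wells pass the set limit; inactive = fewer than half of replicates pass the limit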
Wee1 stabilizer: blocks degradation of human Wee1 kinase | HeLa Luc-Wee1K328M stability, luciferase luminescence; 100% = proteasome inhibitor MG132 effect | hit rate 1.2% among 220,000 | reporter increase, % at 5 µM | P30291;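 active = activation above the mean of all tested compounds plus 3 SD, set per screening run, cut at about 8.8% in these data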;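 note: cells exposed to compound for 20 h before luminescence read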
Target sequence (P30291 whole entry K328M): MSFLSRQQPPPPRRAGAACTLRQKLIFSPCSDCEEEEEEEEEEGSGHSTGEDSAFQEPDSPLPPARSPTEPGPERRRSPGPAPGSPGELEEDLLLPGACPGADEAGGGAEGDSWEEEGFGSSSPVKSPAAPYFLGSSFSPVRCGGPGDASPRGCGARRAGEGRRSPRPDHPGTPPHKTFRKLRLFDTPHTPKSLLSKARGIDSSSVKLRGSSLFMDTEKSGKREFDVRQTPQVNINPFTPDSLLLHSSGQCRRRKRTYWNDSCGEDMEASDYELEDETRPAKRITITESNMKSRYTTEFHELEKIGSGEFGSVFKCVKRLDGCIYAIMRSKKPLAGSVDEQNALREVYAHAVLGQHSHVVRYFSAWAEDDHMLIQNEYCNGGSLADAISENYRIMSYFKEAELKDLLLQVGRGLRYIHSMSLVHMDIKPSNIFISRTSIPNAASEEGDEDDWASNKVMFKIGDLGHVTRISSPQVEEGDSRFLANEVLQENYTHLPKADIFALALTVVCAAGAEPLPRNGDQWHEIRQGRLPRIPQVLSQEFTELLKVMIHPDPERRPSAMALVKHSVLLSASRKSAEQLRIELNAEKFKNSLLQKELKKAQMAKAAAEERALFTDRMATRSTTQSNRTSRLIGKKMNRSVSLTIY
Runt-SMMHC FRET: Runt domain-CBFb-SMMHC interaction inhibition. hit rate 0.74% among 220,000. Q01196+Q13951. AID 1434. Cerulean-Runt/Venus-CBFb-SMMHC FRET ratio 530/480, 1 h. inhibition, % at 20 µM;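 active = mean inhibition across duplicate retests at 20 µM reaching about 50%, limit read from the data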;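 note: inhibitors lower the FRET ratio by blocking Runt binding to CBFb-SMMHC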
KLK7 zymogen act: proKLK7 (human) activation, primary screen; P49862; purified proKLK7, EDANS-DABCYL substrate fluorescence; 100% is mature enzyme control, 0% vehicle; activation, % at 7 µM; hit rate 0.9% among 370,000;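 active = activation above the mean of all tested compounds plus 3 SD, computed per campaign excluding outliers beyond control limits, cut at about 13% in these data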
Runt-CBFb FRET: inhibitors of human RUNX1 Runt domain binding to CBFb; Cerulean-Runt/Venus-CBFb FRET ratio 530/480, 1 h; inhibition, % at 20 µM; hit rate 0.46% among 220,000; AID 1496;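 active = inhibition over about 50% at 20 µM in the single-dose screen, limit read from the data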
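Assay system: Cerulean-Runt domain / Medium: Tris 50 mM pH 7.5, KCl, K2SO4, 0.01% BSA / Timing: protein complex preformed 1 h, compound exposure 1 h, room temperature, dark / Measured by: FRET, excitation 422 nm, emission at 530 and 480 nm / Evaluation: loss of energy transfer signal / Control set: 5 µM unlabeled CBFb as full-inhibition high control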
AI-2 QS modul: Vibrio harveyi AI-2 quorum sensing modulation; Vibrio harveyi JMH597 AI-2 luminescence/OD600 ratio, 9 h; hits give low values; strain lacks LuxN and CqsS sensors; 0 = neutral-control median; activity change, % at 7.5 µM; hit rate 0.4% among 300,000; in the data active = activity change below about -75%, passing the limit was not always enough; inconclusive = no clear call, values can overlap the other calls;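 note: luminescence divided by OD600 gain over 9 h not by final OD600 alone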
A number is an active result; 0 = inactive; ? = inconclusive; - = not tested or not shown.

SMILES	RanGTP-Imp inh	Wee1 stabilizer	Runt-SMMHC FRET	KLK7 zymogen act	Runt-CBFb FRET	AI-2 QS modul
CCOc1ccc(CNS(=O)(=O)c2ccc(-c3ccc(=O)[nH]n3)o2)cc1OC	0	-	-	0	-	0
CCNc1cc2n(c(=O)n1)CCc1cc(OC)c(OC)cc1-2	0	0	0	0	0	0
COc1ccc(-c2cc(=O)oc3cc(OCC(=O)N(C)C)ccc23)cc1	0	-	-	0	-	0
Cc1cc(N2CCOCC2)nc(N)n1	0	0	0	0	0	0
Cc1cc(C)n(-c2nc3ccccc3nc2Nc2ccc3c(c2)OCO3)n1	0	0	0	0	0	0
N#Cc1c(N)nc2c(c1N)CC(CCl)O2 (configuration not stated)	0	0	0	0	0	0
O=[N+]([O-])c1ccc(/C=N/Nc2ccnc3cc(Cl)ccc23)o1	0	-	-	0	-	-185
O=C(Nc1ccc(F)cc1F)c1csc(-c2ccncc2)n1	0	0	0	0	0	0
CC1C/C(=N/Nc2nc3ccccc3[nH]2)CC(C)(C)C1 (configuration not stated)	0	10	0	0	0	0
O=C(N[C@H](C(=O)N1CCC[C@H]1C(=O)NCc1ccccc1)c1ccccc1)C1CCCC1	-	-	-	0	-	-
COc1ccc(C2C(C#N)=C(N)OC3=C2C(=O)CC(C)(C)C3)cc1OC (configuration not stated)	0	0	0	0	0	0
CCCc1nc2c(=O)n(C)c(=O)[nH]c2n1C	108	0	114	0	122	0
Cc1ccc(N2CC(NC(=O)C3CC3)CC2=O)cc1 (configuration not stated)	0	-	-	0	-	0
CN(C(=O)COC(=O)c1ccc2c(c1)OCCO2)C1CCCCC1	-	-	-	0	-	-
COCc1cc(=O)n2c([nH]c3ccccc32)c1C#N	0	0	59	0	0	0
CN(C(=O)CSc1nc2[nH]ncc2c(=O)[nH]1)c1ccccc1	0	-	-	0	-	0
CCCC12CN3CCN(CC(C3)/C1=N\NC(=O)c1ccc(F)cc1)C2	0	0	0	0	0	0
N=C1C(c2ccccc2)=C(O)CN1c1cccc(S(=O)(=O)NCc2ccco2)c1	0	9.2	0	0	0	0
COc1cccc2cc(C(=O)C3=C(O)C(=O)N(c4cc(C)on4)C3c3cccs3)oc12 (configuration not stated)	0	-	-	0	-	0
Cn1cc(/C=C/c2cc[n+](C)cc2)c2cc(F)ccc21	0	-	-	-	-	0
O=C(CN1C(=O)S/C(=C\c2cc(Cl)c(O)c(Cl)c2)C1=O)Nc1ccccc1	51	-	-	0	-	0
CCOCCOC(=O)C1=C(C)Nc2ccc(C)cc2S1	23	0	0	0	0	0
CCNC(=O)C1CCCN(C(=O)c2cccc(OC(F)(F)F)c2)CC1 (configuration not stated)	-	-	-	0	-	-
CCOC(=O)c1sc(=S)n(Cc2ccccc2)c1N	0	0	0	0	0	-85.7
CC1(C)CC(=O)C=C(Nc2ccc3c(c2)OCCO3)C1	26	0	0	0	0	0
SMILES	RanGTP-Imp inh	Wee1 stabilizer	Runt-SMMHC FRET	KLK7 zymogen act	Runt-CBFb FRET	AI-2 QS modul
Cc1ccsc1C(=O)NNC(=O)C1C2C=CC(C2)C1C(=O)O (configuration not stated)	-	10	0	0	0	-
CC12CCC(=O)N1C(C(=O)NNC(=O)COc1ccc(Br)cc1)CS2 (configuration not stated)	-	-	-	0	-	0
Cc1cccc(S(=O)(=O)c2c(N)n(Cc3ccco3)c3nc4ccccc4nc23)c1	18	0	-	0	0	0
Cc1cccc([C@H]2[C@@H]3C=CCC[C@@H]3C(=O)N2Cc2ccccc2)c1	-	-	-	0	-	-
CN(C)CCNC(=O)C(c1ccccc1)c1ccccc1	0	0	0	0	0	0
COc1ccc(NC(=O)C2CC2(Cl)Cl)cc1S(=O)(=O)N1CCCCC1 (configuration not stated)	-	-	-	0	-	-
COc1cc(-n2c(N)c(C(=O)NCc3ccco3)c3nc4ccccc4nc32)cc(OC)c1OC	0	0	0	0	0	0
Cc1ccc(-c2cn3cccc(C)c3n2)cc1	0	9.8	0	0	0	0
CCC(C)[C@H](NC(=O)c1cc2cc(Cl)ccc2n1C)C(=O)N1CCC(C(=O)O)CC1 (some centres not stated)	0	-	-	0	-	0
Cn1c2ccccc2c(=O)c2ccc(C#CC3(O)CCCCC3)cc21	165	-	-	0	-	0
Cc1c(Cc2ccccc2)c(NCCN(C)C)n2c(nc3ccccc32)c1C#N	26	0	81	0	0	0
[O-][n+]1c2ccccc2[n+]([O-])c2cc(O)ccc21	0	-	-	0	-	0
CCCC12CN3CCN(CC(C3)/C1=N\NC(=O)Nc1ccccc1)C2	0	10.0	0	0	0	0
Fc1ccc2nc(Nc3ccccc3)sc2c1	0	10.6	0	0	0	0
Cc1ccc2nc3c(cc(C#N)c(=O)n3CC3CCCO3)c(=O)n2c1 (configuration not stated)	-	0	65.3	-	51.5	-
CCN(CC)c1ccc2cc(-c3nc4ccccc4[nH]3)c(=O)oc2c1	129	0	79	-	0	0
Nc1nc(C2CC(=O)OC23CCCCC3)cs1 (configuration not stated)	21	0	0	0	0	0
N#Cc1ccc(NC(=O)COC(=O)CCc2nc3ccccc3c(=O)[nH]2)cc1	0	9.7	0	0	0	0
Nc1n[nH]c2cc(=O)n(-c3cccc(C(F)(F)F)c3)nc12	118	0	86	0	64	0
O=C(COC(=O)COc1ccc(Br)cc1)NC1CCS(=O)(=O)C1 (configuration not stated)	-	-	-	0	-	-
O=C(Nc1ccc(Cc2ccncc2)cc1)c1ccco1	0	0	0	0	0	-82
Cn1c(=O)c(Nc2ccc(Cl)cc2)c2c3c(cccc31)C(=O)c1ccccc1-2	0	0	0	0	0	0
COc1ccc(-c2c(-c3ccsc3)oc3c2C(O)CCC3)cn1 (configuration not stated)	-	-	-	0	-	-
CCCC#C/C(CCC)=C1\c2ccccc2C(=O)N1c1ccccc1	-	-	-	0	-	-
O=C(Nc1nc2ccc(S(=O)(=O)N3CCCCC3)cc2s1)c1ccncc1	0	0	0	0	0	0
O=C(COc1ccccc1)NCc1ccco1	-	-	-	0	-	-
c1ccc2c(NCCc3c[nH]c4ccccc34)c3ccccc3nc2c1	91	-	-	0	-	0
